# How the values were obtained:
# Assay type in all cases: functional
# [1] = system: Candida albicans; experiment: Antifungal activity against Candida albicans ATCC 90028 after 48 hrs by CLSI broth microdilution method; conditions: ATCC 90028, 48 h
# How it was run: (§1)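 Yeast CLSI broth microdilution (M27-A3). Compounds dissolved in DMSO at 100× the top test concentration, then diluted as serial two-fold dilutions in RPMI 1640 to final 0.125–64. Inoculum was 1.0–1.5 × 10^3 cells mL−1, incubated at 35 °C and read for growth at 48 h. MIC is the lowest concentration giving ≥50% growth inhibition versus growth control. Reported as the median of five replicates and as the geometric mean.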
# [2] = system: Candida albicans; experiment: Antifungal activity against Candida albicans ATCC 20891 after 48 hrs by CLSI broth microdilution method; conditions: ATCC 20891, 48 h; how it was run: as §1
# [3] = system: Candida albicans; experiment: Antifungal activity against Candida albicans PMC 1011 after 48 hrs by CLSI broth microdilution method; conditions: PMC 1011, 48 h; how it was run: as §1
# [4] = system: Pichia kudriavzevii; experiment: Antifungal activity against Candida krusei DSM 6128 after 48 hrs by CLSI broth microdilution method; conditions: DSM 6128, 48 h; how it was run: as §1
# [5] = system: Pichia kudriavzevii; experiment: Antifungal activity against Candida krusei PMC 0613 after 48 hrs by CLSI broth microdilution method; conditions: PMC 0613, 48 h; how it was run: as §1
# [6] = system: Candida tropicalis; experiment: Antifungal activity against Candida tropicalis PMC 0910 after 48 hrs by CLSI broth microdilution method; conditions: PMC 0910, 48 h; how it was run: as §1
# [7] = system: Candida tropicalis; experiment: Antifungal activity against Candida tropicalis DSM 11953 after 48 hrs by CLSI broth microdilution method; conditions: DSM 11953, 48 h; how it was run: as §1
# [8] = system: Candida parapsilosis; experiment: Antifungal activity against Candida parapsilosis DSM 11224 after 48 hrs by CLSI broth microdilution method; conditions: Lodderomyces parapsilosis, DSM 11224, 48 h; how it was run: as §1
# [9] = system: Candida parapsilosis; experiment: Antifungal activity against Candida parapsilosis ATCC 22019 after 48 hrs by CLSI broth microdilution method; conditions: Lodderomyces parapsilosis, ATCC 22019, 48 h; how it was run: as §1
# [10] = system: Nakaseomyces glabratus; experiment: Antifungal activity against Candida glabrata PMC 0805 after 48 hrs by CLSI broth microdilution method; conditions: PMC 0805, 48 h; how it was run: as §1
# [11] = system: Nakaseomyces glabratus; experiment: Antifungal activity against Candida glabrata PMC 0807 after 48 hrs by CLSI broth microdilution method; conditions: PMC 0807, 48 h; how it was run: as §1
# [12] = system: Cryptococcus neoformans; experiment: Antifungal activity against Cryptococcus neoformans PMC 2123 after 72 hrs by CLSI broth microdilution method; conditions: PMC 2123, 72 h
# How it was run: (§2)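 Cryptococcus neoformans tested by CLSI broth microdilution in RPMI 1640, with serial two-fold dilutions from DMSO stocks at 100× the top concentration, final 0.125–64. Inoculum was 1.0–1.5 × 10^3 cells mL−1 at 35 °C, with growth read at 72 h. MIC is the lowest concentration with ≥50% growth inhibition versus control. Median of five replicates, plus geometric mean.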
# [13] = system: Cryptococcus neoformans; experiment: Antifungal activity against Cryptococcus neoformans PMC 2136 after 72 hrs by CLSI broth microdilution method; conditions: PMC 2136, 72 h; how it was run: as §2
# [14] = system: Cryptococcus neoformans; experiment: Antifungal activity against Cryptococcus neoformans PMC 2115 after 72 hrs by CLSI broth microdilution method; conditions: PMC 2115, 72 h; how it was run: as §2
# [15] = system: Cryptococcus neoformans; experiment: Antifungal activity against Cryptococcus neoformans PMC 2103 after 72 hrs by CLSI broth microdilution method; conditions: PMC 2103, 72 h; how it was run: as §2
# [16] = system: Cryptococcus neoformans; experiment: Antifungal activity against Cryptococcus neoformans PMC 2107 after 72 hrs by CLSI broth microdilution method; conditions: PMC 2107, 72 h; how it was run: as §2
# [17] = system: Cryptococcus neoformans; experiment: Antifungal activity against Cryptococcus neoformans PMC 2102 after 72 hrs by CLSI broth microdilution method; conditions: PMC 2102, 72 h; how it was run: as §2
# [18] = system: Cryptococcus neoformans; experiment: Antifungal activity against Cryptococcus neoformans DSM 11959 after 72 hrs by CLSI broth microdilution method; conditions: DSM 11959, 72 h; how it was run: as §2
# [19] = system: Cryptococcus neoformans; experiment: Antifungal activity against Cryptococcus neoformans PMC 2111 after 72 hrs by CLSI broth microdilution method; conditions: PMC 2111, 72 h; how it was run: as §2
# [20] = system: Trichophyton mentagrophytes; experiment: Antifungal activity against Trichophyton mentagrophytes DSM 4870 after 72 hrs by CLSI broth microdilution method; conditions: DSM 4870, 72 h
# How it was run: (§3)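 Dermatophytes tested by CLSI broth microdilution for filamentous fungi (M38-A2). Serial two-fold dilutions of DMSO-dissolved compound in RPMI 1640, final 0.125–64. Inoculum was 0.4–5 × 10^4 CFU mL−1, incubated at 35 °C and read at 72 h. MIC80 is the lowest concentration giving ≥80% growth inhibition versus growth control. Median of five replicates, plus geometric mean.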
# [21] = system: Trichophyton mentagrophytes; experiment: Antifungal activity against Trichophyton mentagrophytes PMC 6515 after 72 hrs by CLSI broth microdilution method; conditions: PMC 6515, 72 h; how it was run: as §3
# [22] = system: Trichophyton mentagrophytes; experiment: Antifungal activity against Trichophyton mentagrophytes PMC 6531 after 72 hrs by CLSI broth microdilution method; conditions: PMC 6531, 72 h; how it was run: as §3
# [23] = system: Trichophyton mentagrophytes; experiment: Antifungal activity against Trichophyton mentagrophytes PMC 6509 after 72 hrs by CLSI broth microdilution method; conditions: PMC 6509, 72 h; how it was run: as §3
# [24] = system: Trichophyton mentagrophytes; experiment: Antifungal activity against Trichophyton mentagrophytes PMC 6503 after 72 hrs by CLSI broth microdilution method; conditions: PMC 6503, 72 h; how it was run: as §3
# [25] = system: Trichophyton mentagrophytes; experiment: Antifungal activity against Trichophyton mentagrophytes PMC 6552 after 72 hrs by CLSI broth microdilution method; conditions: PMC 6552, 72 h; how it was run: as §3
# [26] = system: Nannizzia gypsea; experiment: Antifungal activity against Microsporum gypseum PMC 7303 after 72 hrs by CLSI broth microdilution method; conditions: PMC 7303, 72 h; how it was run: as §3
# [27] = system: Nannizzia gypsea; experiment: Antifungal activity against Microsporum gypseum PMC 7331 after 72 hrs by CLSI broth microdilution method; conditions: PMC 7331, 72 h; how it was run: as §3
# [28] = system: Nannizzia gypsea; experiment: Antifungal activity against Microsporum gypseum DSM 3824 after 72 hrs by CLSI broth microdilution method; conditions: DSM 3824, 72 h; how it was run: as §3
# [29] = system: Candida albicans; experiment: Antifungal activity against Candida albicans PMC 1040R after 48 hrs by CLSI broth microdilution method; how it was run: as §1
# [30] = system: Candida albicans; experiment: Antifungal activity against Candida albicans PMC 1041R after 48 hrs by CLSI broth microdilution method; how it was run: as §1
# [31] = system: Nakaseomyces glabratus; experiment: Antifungal activity against Candida glabrata PMC 0850R after 48 hrs by CLSI broth microdilution method; how it was run: as §1
# [32] = system: Nakaseomyces glabratus; experiment: Antifungal activity against Candida glabrata PMC 0851R after 48 hrs by CLSI broth microdilution method; how it was run: as §1
# [33] = system: Nakaseomyces glabratus; experiment: Antifungal activity against Candida glabrata PMC 0852R after 48 hrs by CLSI broth microdilution method; how it was run: as §1
# [34] = system: Nakaseomyces glabratus; experiment: Antifungal activity against Candida glabrata PMC 0853R after 48 hrs by CLSI broth microdilution method; how it was run: as §1
# [35] = system: Candida albicans; experiment: Antifungal activity against Candida albicans PMC 1042R after 48 hrs by CLSI broth microdilution method; how it was run: as §1
# [36] = system: Candida albicans; experiment: Antifungal activity against Candida albicans ATCC 24433 after 48 hrs by CLSI broth microdilution method; conditions: ATCC 24433, 48 h; how it was run: as §1
# [37] = system: Candida albicans; experiment: Antifungal activity against Candida albicans ATCC 3153 after 48 hrs by CLSI broth microdilution method; conditions: ATCC 3153, 48 h; how it was run: as §1
# [38] = system: Candida albicans; experiment: Antifungal activity against Candida albicans ATCC 10231 after 48 hrs by CLSI broth microdilution method; conditions: ATCC 10231, 48 h; how it was run: as §1
# [39] = system: Candida albicans; experiment: Antifungal activity against Candida albicans ATCC 76615 after 48 hrs by CLSI broth microdilution method; conditions: ATCC 76615, 48 h; how it was run: as §1
# [40] = system: Candida albicans; experiment: Antifungal activity against Candida albicans ATCC 10261 after 48 hrs by CLSI broth microdilution method; conditions: ATCC 10261, 48 h; how it was run: as §1
smiles,measurement,setting,value
OC(Cn1cncn1)(Cn1cncn1)c1ccc(F)cc1F [FLUCONAZOLE],MIC50,[1],0.5 µg/mL
same,MIC50,[2],1 µg/mL
same,MIC50,[3],0.25 µg/mL
same,MIC50,[4],16 µg/mL
same,MIC50,[5],8 µg/mL
same,MIC50,[6],4 µg/mL
same,MIC50,[7],1 µg/mL
same,MIC50,[8],1 µg/mL
same,MIC50,[9],2 µg/mL
same,MIC50,[10],1 µg/mL
same,MIC50,[11],16 µg/mL
same,MIC50,[12],2 µg/mL
same,MIC50,[13],2 µg/mL
same,MIC50,[14],4 µg/mL
same,MIC50,[15],2 µg/mL
same,MIC50,[16],1 µg/mL
same,MIC50,[17],4 µg/mL
same,MIC50,[18],2 µg/mL
same,MIC50,[19],1 µg/mL
same,MIC80,[20],16 µg/mL
same,MIC80,[21],8 µg/mL
same,MIC80,[22],4 µg/mL
same,MIC80,[23],1 µg/mL
same,MIC80,[24],2 µg/mL
same,MIC80,[25],8 µg/mL
same,MIC80,[26],16 µg/mL
same,MIC80,[27],16 µg/mL
same,MIC80,[28],16 µg/mL
same,MIC50,[29],512 µg/mL
same,MIC50,[30],32 µg/mL
same,MIC50,[31],32 µg/mL
same,MIC50,[32],128 µg/mL
same,MIC50,[33],16 µg/mL
same,MIC50,[34],32 µg/mL
same,MIC50,[35],16 µg/mL
same,MIC50,[36],0.5 µg/mL
same,MIC50,[37],16 µg/mL
same,MIC50,[38],2 µg/mL
same,MIC50,[39],0.5 µg/mL
same,MIC50,[40],4 µg/mL

# From ChEMBL document CHEMBL3286116, “Synthesis, biological evaluation and structure-activity correlation study of a series of imidazol-based compounds as Candida albicans inhibitors” (Eur J Med Chem, 2014)
